Results: ChEMBL document CHEMBL4428077, “Synthesis and Biological Evaluation of N-((1-(4-(Sulfonyl)piperazin-1-yl)cycloalkyl)methyl)benzamide Inhibitors of Glycine Transporter-1” (J Med Chem, 2016)

Columns and labels:
Rattus norvegicus [1] = assay: In vivo inhibition of glycine transporter-1 in Sprague-Dawley rat assessed as CSF glycine level at 3 mg/kg, po qd for 5 days measured 2 hrs post last dose by LC-MS/MS analysis relative to control; assay type: functional; set-up: scale not given: the % may be the effect or the level left
Summary of the method: (§1)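 Drug-naive Sprague-Dawley rats, n = 5 per group, dosed orally once daily for 5 days with vehicle or 1.6, 4.8 or 16.1 μmol/kg. Vehicle was 5% Solutol / 20% Captisol in 25 mM PBS, pH 2. Killed 2 h or 48 h after the last dose. CSF glycine was expressed as % of vehicle control (vehicle 2 h post last dose), mean ± SEM. Two-way ANOVA with Tukey test.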

[2] = Drug level in Sprague-Dawley rat plasma at 100 mg/kg, po measured 2 hrs post dose by LC-MS/MS analysis; assay type: ADME, organism-based
Summary of the method: (§2)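 Drug-naive Sprague−Dawley rats (n = 4−5/group) were dosed orally once in 5% Solutol plus 20% Captisol in 25 mM PBS, pH 2, and euthanized 2 h later by CO₂. CSF was drawn from the cisterna magna. Drug was measured in CSF, brain and plasma; data as mean ± SEM.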

[3] = Drug level in Sprague-Dawley rat brain at 1 mg/kg, po qd for 5 days measured 2 hrs post last dose by LC-MS/MS analysis; assay type: ADME, organism-based; details: read-out: Drug uptake
Summary of the method: (§3)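 Drug-naive Sprague−Dawley rats (n = 5/group) were dosed orally once daily for 5 days in 5% Solutol plus 20% Captisol in 25 mM PBS, pH 2, and sacrificed 2 h after the last dose. Drug was measured in CSF, brain and plasma; mean ± SEM.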

Rattus norvegicus [4] = assay: In vivo inhibition of glycine transporter-1 in Sprague-Dawley rat assessed as CSF glycine level at 10 mg/kg, po qd for 5 days measured 2 hrs post last dose by LC-MS/MS analysis relative to control; assay type: functional; set-up: scale not given: the % may be the effect or the level left; summary of the method: as §1
[5] = Drug level in Sprague-Dawley rat CSF at 10 mg/kg, po qd for 5 days measured 2 hrs post last dose by LC-MS/MS analysis; assay type: ADME, organism-based, Cerebrospinal fluid; details: read-out: Drug uptake; summary of the method: as §3
[6] = Drug level in Sprague-Dawley rat CSF at 1 mg/kg, po qd for 5 days measured 2 hrs post last dose by LC-MS/MS analysis; assay type: ADME, organism-based, Cerebrospinal fluid; details: read-out: Drug uptake; summary of the method: as §3
[7] = Drug level in Sprague-Dawley rat CSF at 30 mg/kg, po measured 2 hrs post dose by LC-MS/MS analysis; assay type: ADME, organism-based, Cerebrospinal fluid; details: read-out: Drug uptake; summary of the method: as §2
Rattus norvegicus [8] = assay: In vivo inhibition of glycine transporter-1 in Sprague-Dawley rat assessed as CSF glycine level at 100 mg/kg, po measured 2 hrs post dose by LC-MS/MS analysis relative to control; assay type: functional; set-up: scale not given: the % may be the effect or the level left
Summary of the method: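 Drug-naive Sprague-Dawley rats, n = 5 per group, given acute oral doses of 0.4-160.9 μmol/kg (0.3-100 mg/kg). Vehicle was Solutol 5% in 20% Captisol / 25 mM PBS, pH 2. Killed 2 h post-dose. CSF glycine was quantified by LC-MS/MS with a deuterated-glycine standard and expressed as % vehicle control, mean ± SEM. Two-way ANOVA with Tukey test.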

[9] = Efflux ratio of apparent permeability in human Caco2 cells; assay type: ADME, cell-based; details: Caco-2
[10] = Drug level in cynomolgus monkey CSF at 0.3 to 3 mg/kg, po measured up to 24 hrs post dose by LC-MS/MS analysis; assay type: ADME, organism-based, Macaca fascicularis, Cerebrospinal fluid; details: in vivo, BLD = below limit of detection
Summary of the method: (§4)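 Cynomolgus monkeys (n = 3/group) fitted with subcutaneous CSF ports were dosed orally at 0.4−15.7 μmol/kg in 5% Solutol plus 20% Captisol in 25 mM PBS, pH 2. CSF (about 0.30 mL) and blood were sampled predose and at 0.5, 1, 2, 3, 4, 8, 12 and 24 h. Quantitation limit 1.0 ng/mL; mean ± SD.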

[11] = Drug level in po dosed Sprague-Dawley rat CSF measured 2 hrs post dose by LC-MS/MS analysis; assay type: ADME, organism-based, Cerebrospinal fluid; details: in vivo
[12] = Tmax in Sprague-Dawley rat plasma at 10 mg/kg, po administered as single dose by LC-MS/MS analysis; assay type: ADME, organism-based
Summary of the method: (§5)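 Groups of three drug-naive adult male Sprague–Dawley rats, single dose: IV 3.1 μmol/kg in 5% DMSO/10% Solutol in saline (5 mL/kg), or PO 15.7 μmol/kg in 5% Solutol/10% Captisol in 25 mM PBS adjusted to pH 2 with HCl. Plasma concentration–time data give the parameters; mean ± SD.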

[13] = molecular target: Voltage-gated inwardly rectifying potassium channel KCNH2 (Homo sapiens, UniProt Q12809); assay: Inhibition of human ERG channel expressed in HEK293 cells by patch clamp assay; assay type: cell-based
Chain of Voltage-gated inwardly rectifying potassium channel KCNH2 (Q12809 whole entry): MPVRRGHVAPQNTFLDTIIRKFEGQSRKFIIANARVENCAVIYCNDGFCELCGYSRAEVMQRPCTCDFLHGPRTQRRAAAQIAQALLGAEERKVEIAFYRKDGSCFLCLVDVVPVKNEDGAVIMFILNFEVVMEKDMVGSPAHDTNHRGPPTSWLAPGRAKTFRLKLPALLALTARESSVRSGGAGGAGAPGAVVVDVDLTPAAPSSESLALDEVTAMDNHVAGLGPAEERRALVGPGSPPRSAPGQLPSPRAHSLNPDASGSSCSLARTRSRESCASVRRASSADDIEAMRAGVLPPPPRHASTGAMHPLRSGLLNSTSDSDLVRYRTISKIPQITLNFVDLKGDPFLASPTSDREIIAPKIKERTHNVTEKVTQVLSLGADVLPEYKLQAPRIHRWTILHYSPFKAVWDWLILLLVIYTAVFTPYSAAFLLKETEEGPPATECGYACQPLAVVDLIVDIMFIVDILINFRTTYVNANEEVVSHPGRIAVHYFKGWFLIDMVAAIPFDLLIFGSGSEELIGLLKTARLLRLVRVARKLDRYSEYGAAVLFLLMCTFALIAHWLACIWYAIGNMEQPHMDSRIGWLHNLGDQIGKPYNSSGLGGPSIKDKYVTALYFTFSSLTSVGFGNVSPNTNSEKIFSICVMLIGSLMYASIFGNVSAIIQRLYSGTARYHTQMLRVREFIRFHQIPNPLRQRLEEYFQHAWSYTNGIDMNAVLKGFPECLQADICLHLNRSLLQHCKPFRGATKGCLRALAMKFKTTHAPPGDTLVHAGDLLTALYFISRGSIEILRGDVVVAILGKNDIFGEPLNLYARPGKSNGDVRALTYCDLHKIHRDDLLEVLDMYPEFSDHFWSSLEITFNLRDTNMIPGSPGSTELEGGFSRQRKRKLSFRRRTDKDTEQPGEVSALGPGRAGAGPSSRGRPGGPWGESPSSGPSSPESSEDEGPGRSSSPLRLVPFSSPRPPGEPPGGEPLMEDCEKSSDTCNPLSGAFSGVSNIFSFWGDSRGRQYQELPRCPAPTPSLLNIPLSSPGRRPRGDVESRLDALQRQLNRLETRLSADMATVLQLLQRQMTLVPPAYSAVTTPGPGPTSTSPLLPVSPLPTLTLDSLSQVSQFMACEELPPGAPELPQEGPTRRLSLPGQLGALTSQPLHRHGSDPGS
Summary of the method: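 PatchXpress patch-clamp on HEK293 cells stably expressing hERG. Five-point concentration-response, n = 3.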

Cynomolgus monkey = assay: In vivo inhibition of glycine transporter-1 in po dosed cynomolgus monkey assessed as increase in CSF glycine level measured up to 24 hrs post dose by LC-MS/MS analysis; assay type: functional, Macaca fascicularis
Summary of the method: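 Cynomolgus monkeys, n = 3 per group, given oral doses of 0.4, 1.5, 4.7 or 15.7 μmol/kg. Vehicle was 5% Solutol / 20% Captisol in 25 mM PBS, pH 2. CSF (about 0.30 mL) was drawn through subcutaneous ports with a sterile Huber needle predose and at 0.5, 1, 2, 3, 4, 8, 12 and 24 h. Matched blood was taken at each time. Mean ± SD.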

[14] = Drug level in cynomolgus monkey plasma at 10 mg/kg, po measured at 4 hrs post dose by LC-MS/MS analysis; assay type: ADME, organism-based, Macaca fascicularis
[15] = Total clearance in cynomolgus monkey at 1 mg/kg, iv or 5 mg/kg, po measured up to 12 or 24 hrs post dose by LC-MS/MS analysis; assay type: ADME, organism-based, Macaca fascicularis; details: in vivo
Summary of the method: (§6)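 Three female cynomolgus monkeys per group, single dose: IV 1.5 μmol/kg in 5% DMSO/10% Solutol in saline, pH 6.5 (2 mL/kg), or PO 7.8 μmol/kg in 5% Solutol in 20% Captisol, 25 mM PBS, pH 2 (5 mL/kg). Parameters come from plasma concentration–time data; mean ± SD.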

[16] = Volume of distribution at steady state in Sprague-Dawley rat at 10 mg/kg, po or 2 mg/kg, iv administered as single dose measured up to 24 hrs post dose by LC-MS/MS analysis; assay type: ADME, organism-based; details: in vivo, read-out: Vdss; summary of the method: as §5
[17] = Drug level in cynomolgus monkey plasma at 3 mg/kg, po measured at 24 hrs post dose by LC-MS/MS analysis; assay type: ADME, organism-based, Macaca fascicularis
[18] = Drug level in cynomolgus monkey plasma at 10 mg/kg, po measured at 24 hrs post dose by LC-MS/MS analysis; assay type: ADME, organism-based, Macaca fascicularis
[19] = Drug level in cynomolgus monkey plasma at 10 mg/kg, po measured at 2 hrs post dose by LC-MS/MS analysis; assay type: ADME, organism-based, Macaca fascicularis; summary of the method: as §4
[20] = Drug level in cynomolgus monkey plasma at 10 mg/kg, po measured at 8 hrs post dose by LC-MS/MS analysis; assay type: ADME, organism-based, Macaca fascicularis
[21] = Volume of distribution at steady state in cynomolgus monkey at 1 mg/kg, iv or 5 mg/kg, po measured up to 12 or 24 hrs post dose by LC-MS/MS analysis; assay type: ADME, organism-based, Macaca fascicularis; details: in vivo, read-out: Vdss; summary of the method: as §6
[22] = Protein binding in human plasma; assay type: ADME, cell-free; details: read-out: PPB (converted)

Cl.Cn1cc(S(=O)(=O)N2CCN(C3(CNC(=O)c4ccc(C(F)(F)F)cc4Cl)CCC(F)(F)CC3)CC2)nn1
Activity (Rattus norvegicus [1]): 266.3%
concentration at 2 h [2]: 334 nM
concentration at 2 h [3]: 21 nM
Activity (Rattus norvegicus [4]): 315%
concentration at 2 h [5]: 1.9 nM
concentration at 2 h [6]: 1 nM
concentration at 2 h [7]: 8.3 nM
Activity (Rattus norvegicus [8]): 329.1%

CC(NC(=O)c1ccc(C(F)(F)F)cc1Cl)C1(N2CCN(S(=O)(=O)c3cn(C)nn3)CC2)CCC(F)(F)CC1.Cl (single isomer, unassigned; (+))
efflux ratio [9]: 2
Drug uptake [10]: Bld
Drug uptake [11]: Dose-dependent effect
Tmax [12]: 2.67 h
IC50 [13]: 20.2 µM
ED200 (Cynomolgus monkey): 4.7 to 15.7 µmol/kg
concentration at 4 h [14]: 0.224 µg/mL
clearance [15]: 1.49 L/h/kg
Vd [16]: 1.75 L/kg
concentration at 24 h [17]: < 0.001 µg/mL
concentration at 24 h [18]: 0.0103 µg/mL
concentration at 2 h [19]: 0.222 µg/mL
concentration at 8 h [20]: 0.156 µg/mL
Vd [21]: 1.93 L/kg
fraction unbound [22]: 0.12
